Measured values published in ChEMBL document CHEMBL2029264, “Indole-based fibrates as potential hypolipidemic and antiobesity agents” (J Med Chem, 2012).

Legend:
[1] = system: Rattus norvegicus; test: Antihyperlipidemic activity in HFD-induced hyperlipidemic Charles Foster rat assessed as increase in plasma HDL-phospholipid level at 100 mg/kg, po administered for 4 weeks relative to control; assay type: functional
Procedure, shortened: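 After 4 weeks high-fat feeding plus 4 weeks daily dosing, overnight fast, retro-orbital blood into EDTA tubes. Serum split into VLDL, LDL and HDL by polyanionic precipitation; each fraction assayed for TC, PL, TG and apoprotein (mg/dL plasma). Pooled data from 6 rats/group, mean ± SD, dosed groups compared with high-fat group.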

[2] = system: Rattus norvegicus; test: Toxicity in HFD-induced hyperlipidemic Charles Foster rat at 100 mg/kg/day, po administered for 4 weeks by macroscopic analysis; assay type: organism-based; parameters: route oral; conditions: in vivo, 672 h
Procedure, shortened: (§1)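 Male Charles Foster rats (200−225 g) were fed a high-fat diet for 4 weeks, then dosed at 100 mg/kg/d alongside the same diet for 4 more weeks. Survival was monitored. After an overnight fast, blood was drawn and the animals were sacrificed. Macroscopic inspection and autopsy were then performed, with n = 6 per group.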

[3] = system: Rattus norvegicus; test: Toxicity in HFD-induced hyperlipidemic Charles Foster rat at 100 mg/kg/day, po administered for 4 weeks by autopsy analysis; assay type: organism-based; parameters: route oral; conditions: in vivo, 672 h; procedure, shortened: as §1

Row | Compound | Activity [1] [%] | Activity [2] | Activity [3]
1 | CCOC(=O)C(C)Oc1ccc(C(c2cn(CC)c3ccccc23)c2cn(CC)c3ccccc23)cc1 (centres undefined) | 13 | Non-toxic | Non-toxic
2 | CCOC(=O)CCCOc1ccc(C(c2cn(C)c3ccccc23)c2cn(C)c3ccccc23)cc1 | 8 |  | 
